# Results published in ChEMBL document CHEMBL4840305, “Structure-guided design and development of novel N-phenylpyrimidin-2-amine derivatives as potential c-Met inhibitors” (Eur J Med Chem, 2021).
# pIC50: −log10 of the molar value.
# Experiments:
# CAKI-1 = assay: cells; settings: Homo sapiens
# HCT-116 = assay: cells; settings: Homo sapiens
# PANC-1 = assay: cells; settings: Homo sapiens
# PC-3 = assay: cells; settings: Homo sapiens
# HepG2 = assay: cells; settings: Homo sapiens
# [1] = biological target: Hepatocyte growth factor receptor (Homo sapiens, UniProt P08581); assay: Inhibition of c-MET kinase (unknown origin) using poly(Glu:Tyr)(4:1) as substrate by ELISA
# Sequence of Hepatocyte growth factor receptor (P08581 whole entry): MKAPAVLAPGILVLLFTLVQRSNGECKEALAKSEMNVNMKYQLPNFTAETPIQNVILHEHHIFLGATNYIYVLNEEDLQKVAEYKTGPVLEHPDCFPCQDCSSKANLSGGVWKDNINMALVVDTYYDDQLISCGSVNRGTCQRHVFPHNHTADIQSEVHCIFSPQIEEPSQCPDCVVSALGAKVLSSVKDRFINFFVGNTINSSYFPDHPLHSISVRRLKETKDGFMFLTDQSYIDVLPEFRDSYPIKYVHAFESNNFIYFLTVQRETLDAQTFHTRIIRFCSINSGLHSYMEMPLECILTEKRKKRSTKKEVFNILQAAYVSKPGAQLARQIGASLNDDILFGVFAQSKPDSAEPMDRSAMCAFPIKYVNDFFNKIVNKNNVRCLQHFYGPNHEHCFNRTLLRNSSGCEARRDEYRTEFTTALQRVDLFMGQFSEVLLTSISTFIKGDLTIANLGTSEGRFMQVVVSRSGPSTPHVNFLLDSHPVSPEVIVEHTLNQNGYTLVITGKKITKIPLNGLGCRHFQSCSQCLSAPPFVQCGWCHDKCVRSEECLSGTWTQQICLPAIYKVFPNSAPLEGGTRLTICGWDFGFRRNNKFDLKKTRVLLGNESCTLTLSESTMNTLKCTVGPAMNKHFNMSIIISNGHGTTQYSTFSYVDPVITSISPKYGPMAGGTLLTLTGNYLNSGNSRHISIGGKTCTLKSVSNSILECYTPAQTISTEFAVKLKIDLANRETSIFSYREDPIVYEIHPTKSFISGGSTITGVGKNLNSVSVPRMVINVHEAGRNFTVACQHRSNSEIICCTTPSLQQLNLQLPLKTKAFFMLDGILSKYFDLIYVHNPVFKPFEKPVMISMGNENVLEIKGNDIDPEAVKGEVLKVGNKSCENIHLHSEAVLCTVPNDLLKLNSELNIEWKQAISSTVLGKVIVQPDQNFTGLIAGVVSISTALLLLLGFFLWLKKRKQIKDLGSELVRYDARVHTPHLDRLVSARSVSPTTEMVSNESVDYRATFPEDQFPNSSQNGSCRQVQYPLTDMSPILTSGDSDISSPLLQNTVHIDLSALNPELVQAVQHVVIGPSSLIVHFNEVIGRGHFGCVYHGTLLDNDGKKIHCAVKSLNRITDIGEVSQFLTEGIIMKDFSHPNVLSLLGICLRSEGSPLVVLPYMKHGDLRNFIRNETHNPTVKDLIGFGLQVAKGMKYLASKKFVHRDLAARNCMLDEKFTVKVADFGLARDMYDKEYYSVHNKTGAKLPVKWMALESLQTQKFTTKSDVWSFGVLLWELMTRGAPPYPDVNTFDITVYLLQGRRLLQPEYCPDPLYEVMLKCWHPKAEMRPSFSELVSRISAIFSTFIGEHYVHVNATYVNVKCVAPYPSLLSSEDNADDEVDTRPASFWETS
# [2] = Apparent clearance during terminal phase in Sprague-Dawley rat at 20 mg/kg, po by LC-MS/MS analysis; assay type: ADME, organism-based; settings: in vivo, read-out: CLz/F (converted)
# Method in brief: (§1)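 Male SD rats were used. Compound concentrations in plasma were measured by LC/MS/MS. The oral arm was dosed at 20 mg/kg.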
# [3] = Apparent clearance during terminal phase in Sprague-Dawley rat at 4 mg/kg, iv by LC-MS/MS analysis; assay type: ADME, organism-based; settings: in vivo
# Method in brief: as §1
# [4] = Half life in Sprague-Dawley rat at 4 mg/kg, iv by LC-MS/MS analysis; assay type: ADME, organism-based; settings: in vivo
# Method in brief: as §1
# [5] = AUC(0 to t) in Sprague-Dawley rat at 20 mg/kg, po by LC-MS/MS analysis; assay type: ADME, organism-based; set-up: dose 20 mg/kg; settings: in vivo
# [6] = Cmax in Sprague-Dawley rat at 4 mg/kg, iv by LC-MS/MS analysis; assay type: ADME, organism-based; set-up: route intravenous, dose 4 mg/kg; settings: in vivo
# Method in brief: as §1
# [7] = Half life in Sprague-Dawley rat at 20 mg/kg, po by LC-MS/MS analysis; assay type: ADME, organism-based; settings: in vivo
# Method in brief: as §1
# [8] = Tmax in Sprague-Dawley rat at 20 mg/kg, po by LC-MS/MS analysis; assay type: ADME, organism-based; settings: in vivo
# Method in brief: as §1
# [9] = AUC(0 to t) in Sprague-Dawley rat at 4 mg/kg, iv by LC-MS/MS analysis; assay type: ADME, organism-based; set-up: dose 4 mg/kg; settings: in vivo
# Method in brief: as §1
# [10] = Acute toxicity in ICR mouse assessed as animal survival at 1200 mg/kg, po measured on day 14 (reference value: 100%); assay type: organism-based; settings: in vivo, time 14 day
# [11] = Acute toxicity in ICR mouse assessed as animal survival at 600 mg/kg, po measured on day 14 (reference value: 100%); assay type: organism-based; settings: in vivo, time 14 day
# [12] = Acute toxicity in ICR mouse assessed as animal survival at 2000 mg/kg, po measured on day 14 (reference value: 100%); assay type: organism-based; settings: in vivo, time 14 day
# [13] = Cmax in Sprague-Dawley rat at 20 mg/kg, po by LC-MS/MS analysis; assay type: ADME, organism-based; set-up: route oral, dose 20 mg/kg; settings: in vivo
# Method in brief: as §1
# [14] = biological target: Voltage-gated inwardly rectifying potassium channel KCNH2 (Homo sapiens, UniProt Q12809); assay: Inhibition of human ERG
# Sequence of Voltage-gated inwardly rectifying potassium channel KCNH2 (Q12809 whole entry): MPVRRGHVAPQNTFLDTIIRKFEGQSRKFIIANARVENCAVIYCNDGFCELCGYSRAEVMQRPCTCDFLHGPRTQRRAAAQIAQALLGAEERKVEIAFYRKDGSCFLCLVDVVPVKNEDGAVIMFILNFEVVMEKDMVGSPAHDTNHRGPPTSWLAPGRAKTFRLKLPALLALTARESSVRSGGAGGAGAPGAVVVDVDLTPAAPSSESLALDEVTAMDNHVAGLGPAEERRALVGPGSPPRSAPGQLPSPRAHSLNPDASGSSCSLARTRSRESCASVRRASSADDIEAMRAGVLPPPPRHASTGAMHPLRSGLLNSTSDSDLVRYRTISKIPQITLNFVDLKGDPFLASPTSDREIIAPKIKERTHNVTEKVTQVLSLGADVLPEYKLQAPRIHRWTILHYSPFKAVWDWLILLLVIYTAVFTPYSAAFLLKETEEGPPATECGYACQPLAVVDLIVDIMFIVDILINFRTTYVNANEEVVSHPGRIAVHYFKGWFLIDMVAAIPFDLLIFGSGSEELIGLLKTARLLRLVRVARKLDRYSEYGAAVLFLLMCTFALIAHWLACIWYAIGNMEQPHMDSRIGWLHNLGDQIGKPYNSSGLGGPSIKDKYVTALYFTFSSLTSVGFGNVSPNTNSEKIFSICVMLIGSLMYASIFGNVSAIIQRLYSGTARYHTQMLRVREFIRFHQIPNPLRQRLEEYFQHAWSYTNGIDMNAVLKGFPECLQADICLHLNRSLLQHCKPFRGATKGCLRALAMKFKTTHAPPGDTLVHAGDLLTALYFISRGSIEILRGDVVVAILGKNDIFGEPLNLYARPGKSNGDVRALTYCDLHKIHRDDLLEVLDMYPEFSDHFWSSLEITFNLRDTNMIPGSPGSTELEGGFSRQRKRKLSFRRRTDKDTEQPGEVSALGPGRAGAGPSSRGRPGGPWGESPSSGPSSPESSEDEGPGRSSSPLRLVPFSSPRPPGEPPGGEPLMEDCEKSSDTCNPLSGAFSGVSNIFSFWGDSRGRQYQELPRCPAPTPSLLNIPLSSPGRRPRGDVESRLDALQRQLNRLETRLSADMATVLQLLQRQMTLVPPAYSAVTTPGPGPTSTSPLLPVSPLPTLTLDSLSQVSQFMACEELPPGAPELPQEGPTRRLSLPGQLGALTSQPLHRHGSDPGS
# [15] = Acute toxicity in ICR mouse assessed as abnormalities in liver at 600 to 1200 mg/kg, po administered as single dose and measured on day 14; assay type: organism-based; settings: in vivo, 336 h, dose 600-1200 mg/kg, time 14 day
# [16] = Acute toxicity in ICR mouse assessed as abnormalities in kidneys at 600 to 1200 mg/kg, po administered as single dose and measured on day 14; assay type: organism-based; settings: in vivo, 336 h, dose 600-1200 mg/kg, time 14 day
# [17] = Oral bioavailability in Sprague-Dawley rat at 20 mg/kg by LC-MS/MS analysis; assay type: ADME, organism-based; settings: in vivo
# Method in brief: as §1
# [18] = Acute toxicity in ICR mouse assessed as abnormalities in heart at 600 to 1200 mg/kg, po administered as single dose and measured on day 14; assay type: organism-based; settings: in vivo, 336 h, dose 600-1200 mg/kg, time 14 day
# [19] = Acute toxicity in ICR mouse assessed as animal survival at 1500 mg/kg, po measured on day 14 (reference value: 100%); assay type: organism-based; settings: in vivo, time 14 day
# [20] = Acute toxicity in ICR mouse assessed as animal survival at 800 mg/kg, po measured on day 14 (reference value: 100%); assay type: organism-based; settings: in vivo, time 14 day
# [21] = Acute toxicity in ICR mouse assessed as animal survival at 1000 mg/kg, po measured on day 14 (reference value: 100%); assay type: organism-based; settings: in vivo, time 14 day
pIC50 (CAKI-1),pIC50 (HCT-116),pIC50 (PANC-1),pIC50 (PC-3),pIC50 (HepG2),pIC50 [1],Structure (SMILES),other results
5.57,5.10,5.26,5.33,5.22,,O=C(Nc1ccc(F)cc1)C1(C(=O)Nc2ccc(Oc3cc(Nc4cccc(N5CCOCC5)c4)ncn3)c(F)c2)CC1,
5.79,5.69,5.50,5.65,5.76,,CN1CCN(c2cccc(Nc3nccc(Oc4ccc(NC(=O)C5(C(=O)Nc6ccc(F)cc6)CC5)cc4)n3)c2)CC1,
,,,,,< 5.70,COC(=O)c1ccc(Nc2nccc(Oc3ccc(NC(=O)C4(C(=O)Nc5ccc(F)cc5)CC4)cc3)n2)c(OC)c1,
5.53,5.50,5.47,5.63,5.66,,O=C(Nc1ccc(F)cc1)C1(C(=O)Nc2ccc(Oc3ccnc(Nc4cccc(N5CCOCC5)c4)n3)c(F)c2)CC1,
5.59,5.32,5.40,5.48,5.31,,O=C(Nc1ccc(F)cc1)C1(C(=O)Nc2ccc(Oc3ccnc(Nc4cccc(N5CCOCC5)c4)c3)cc2)CC1,
,,,,,< 5.70,COC(=O)c1ccc(Nc2nccc(Oc3ccc(NC(=O)C4(C(=O)Nc5ccc(F)cc5)CC4)cc3)n2)nc1,
5.48,5.45,5.55,5.71,5.15,,CNC(=O)c1cccc(Nc2nccc(Oc3ccc(NC(=O)C4(C(=O)Nc5ccc(F)cc5)CC4)cc3)n2)c1,
,,,,,< 6.00,O=C(Nc1ccc(F)cc1)c1ccccc1Nc1ccc(Oc2ccnc(Nc3cccc(CN4CCOCC4)c3)n2)cc1,
,,,,,< 6.00,O=C(Nc1ccc(F)cc1)c1ccccc1Nc1ccc(Oc2ccnc(Nc3cccc(N4CCOCC4)c3)n2)cc1,
5.73,5.63,5.70,5.74,5.68,,Cc1c(C(=O)Nc2ccc(Oc3ccnc(Nc4cccc(N5CCOCC5)c4)n3)c(F)c2)c(=O)n(-c2ccccc2)n1C,
5.41,5.38,5.18,5.58,5.45,,O=C(Nc1ccc(F)cc1)C1(C(=O)Nc2ccc(Oc3ccnc(Nc4cccc(N5CCOCC5)c4)n3)cc2)CC1,
,,,,,< 6.00,O=C(Nc1ccc(Oc2ccnc(Nc3cccc(N4CCOCC4)c3)n2)cc1)c1ccccc1Nc1ccc(F)cc1,
5.83,5.50,5.48,5.59,5.49,,O=C1CCCc2cc(Nc3nccc(Oc4ccc(NC(=O)C5(C(=O)Nc6ccc(F)cc6)CC5)cc4)n3)ccc2N1,
,,,,,< 6.00,O=C(Nc1ccc(Oc2ccnc(Nc3cccc(CN4CCOCC4)c3)n2)cc1)c1ccccc1Nc1ccc(F)cc1,
,,,,,< 5.70,COc1cc(C(=O)NCC2CC2)ccc1Nc1nccc(Oc2ccc(NC(=O)C3(C(=O)Nc4ccc(F)cc4)CC3)cc2)n1,
,,,,,,COc1cc2nccc(Oc3ccc(NC(=O)C4(C(=O)Nc5ccc(F)cc5)CC4)cc3)c2cc1OC [CABOZANTINIB],pIC50 [14]: < 4.52

Structure (SMILES),pIC50 (CAKI-1),pIC50 (HCT-116),pIC50 (PANC-1),pIC50 (PC-3),pIC50 (HepG2),pIC50 [1],other results
Cc1c(C(=O)Nc2ccc(Oc3ccnc(Nc4cccc(N5CCOCC5)c4)n3)cc2)c(=O)n(-c2ccccc2)n1C,6.28,5.86,6.00,5.87,5.87,,CL/F [2]: 11 mL/min/kg; CLz/F [3]: 6.83 mL/min/kg; half-life [4]: 8.9 h; AUC(0-t) [5]: 19000 ng·h/mL; Cmax [6]: 2470 ng/mL; half-life [7]: 9.04 h; Tmax [8]: 6 h; AUC(0-t) [9]: 8220 ng·h/mL; survival at 336 h [10]: 100%; survival at 336 h [11]: 100%; survival at 336 h [12]: 0%; Cmax [13]: 3050 ng/mL; pIC50 [14]: < 4.40; Activity [15]: Non-Toxic; Activity [16]: Non-Toxic; bioavailability [17]: 59.3%; Activity [18]: Non-Toxic; survival at 336 h [19]: 70%; survival at 336 h [20]: 100%; survival at 336 h [21]: 100%
